MDM2 E3 inh: inhibitors of human Mdm2 E3 ubiquitin ligase; cell-based MDM2 ubiquitination luciferase reporter, 2 h; 0 = plate control, 100 = twice control, blank-subtracted; 210,000 compounds, 0.11% hits; signal enhancement, % at 5 µM;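 active = signal enhancement of 30% or more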;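 also: luminescence tracks abundance of the self-degrading MDM2-luciferase fusion protein; higher signal means inhibition of MDM2 E3 ligase activity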
Target sequence (Q00987 whole entry, looked up, the tested form may be a part): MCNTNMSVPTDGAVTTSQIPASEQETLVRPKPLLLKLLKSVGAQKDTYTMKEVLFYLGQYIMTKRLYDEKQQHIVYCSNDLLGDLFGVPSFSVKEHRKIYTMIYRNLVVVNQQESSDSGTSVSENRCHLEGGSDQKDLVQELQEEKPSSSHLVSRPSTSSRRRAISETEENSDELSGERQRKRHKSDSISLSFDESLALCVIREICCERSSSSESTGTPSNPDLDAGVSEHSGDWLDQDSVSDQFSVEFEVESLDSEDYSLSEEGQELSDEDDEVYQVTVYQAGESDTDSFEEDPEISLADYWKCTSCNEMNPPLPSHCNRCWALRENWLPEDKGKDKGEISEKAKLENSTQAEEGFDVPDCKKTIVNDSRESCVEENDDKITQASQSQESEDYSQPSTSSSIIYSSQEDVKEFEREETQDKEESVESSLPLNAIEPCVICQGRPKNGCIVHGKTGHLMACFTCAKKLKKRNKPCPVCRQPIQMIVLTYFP
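system = mammalian cells stably expressing self-ubiquitinating, self-degrading MDM2 E3–luciferase fusion | quantity = 2000 cells per well seeded | incubation = 4 h cell settling then 2 h compound exposure, 37 °C | signal = SteadyLite luminescence, 15 min reagent step | benchmarks = plate control and blank wells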
APP 5'UTR act: APP 5'UTR luciferase reporter activation; SH-SY5Y APP 5'UTR luciferase reporter, luminescence; zero percent = DMSO vehicle wells; activation, % at 2 µM; 190,000 compounds, 1% hits; AID 1276;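 active = activation above a set limit, based on mean plus 3 SD of controls, cut at about 140% in these data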
p97 inhibitor: human p97 ATPase inhibition; recombinant p97 ATPase, Kinase-Glo ATP luminescence, 3 h; 220,000 compounds, 0.42% hits; P55072; AID 1481; inhibition, % at 8 µM; in the data active = inhibition above about 15%;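 also: 0% = DMSO vehicle and 100% = wells lacking enzyme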
STAT1 activator: STAT1 signaling activation. NIH 3T3 STAT1-luciferase reporter, IFN-gamma, luminescence; 100% = IFN-gamma alone, no compound. activation (% of control), % at 5.5 µM. 200,000 compounds, 2.6% hits. AID 932;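 active = activation above the screen-wide mean activation plus 3 SD, cut at about 130% in these data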;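 also: raw ratio to IFN-gamma control signal so 100% means no change and 0% no light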
Wee1 stabilizer: inhibitors of human Wee1 degradation | P30291 | HeLa Luc-Wee1K328M stability, luciferase luminescence; 100% = proteasome inhibitor MG132 effect | reporter increase, % at 5 µM | 220,000 compounds, 1.2% hits | AID 1321;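 active = activation above the mean of all tested compounds plus 3 SD, set per screening run, cut at about 8.8% in these data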;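 also: cells exposed to compound for 20 h before luminescence read; 0% = DMSO alone and 100% = MG132 at 30 µM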
NF-kB neuron act: compounds increasing NF-kB expression in human neuronal cells | NF-kB reporter expression; active compounds read high | fold change at 12.5 µM | 190,000 compounds, 1.6% hits | AID 1239; in the data active = fold change above about 3.3
* marks the source's active call; other numbers are inactive results; x = no result shown. Only some compounds are listed: those with a hit (about 4.6% of all), similar ones and a draw of the others.

SMILES	MDM2 E3 inh	APP 5'UTR act	p97 inhibitor	STAT1 activator	Wee1 stabilizer	NF-kB neuron act
O=C(COC(=O)c1cc(=O)[nH]c2ccccc12)c1cccs1	-5	9	-4	99	6	1.2
CCOc1ccc(OCc2ccc(C(=O)OCc3ccccn3)o2)cc1	-12	108	0	93	-2	4.4*
Cc1ccc(NCc2n[nH]c(=S)n2Cc2ccccc2)cc1Cl	7	1	2	99	-1	1.1
CCOC(=O)C(C)Sc1nc(-c2cccs2)ccc1C#N (stereo not drawn)	-10	17	4	97	-2	1.1
COc1ccccc1NC(=O)CCc1nc2ccccc2s1	-13	-3	-4	100	-1	1.2
CC(=C/C(=O)O)/C=C/c1ccc([N+](=O)[O-])cc1	-4	-3	4	89	11*	1.1
Cc1cccc(CN(C(=S)Nc2c(C)cccc2C)c2cccnc2)c1	-12	19	-2	101	4	1.1
O=C(/C=C\Nc1ccc2c(c1)OCO2)c1cccs1	-88	178*	-5	40	7	6.3*
C/C(=N\NC(=O)OC(C)(C)C)c1ccccc1Br	1	20	-1	132*	1	2.1
Nc1ccccc1Nc1cc(-c2cccc(Cl)c2)nn1-c1ccccc1	-13	12	0	105	2	1.3
CCCCC(=O)/C=C/n1c(=S)oc2ccccc21	69*	-2	0	107	-2	0.93
OCCCNC(=S)Nc1ccc(Br)cc1Cl	-8	x	-1	x	8.9*	x
COc1ccc2c(c1OC)C(=O)N(c1cccc(C)c1)C2=O	-10	10	-6	136*	-4	1.5
Cc1ccsc1C1Nc2ccccc2-c2nc3ccccc3n21 (stereo not drawn)	-5	34	0	129*	7	1.2
Cn1c[n+](C)cc1-c1ccc(/C(N)=N/O)cc1	3	3	2	101	3	1.1
COc1ccc(C(=O)N=c2sccn2C)cc1	-9	54	-3	128	0	2
COc1ccc(/C=N/NC(=O)C(=O)NCc2cccnc2)cc1	-16	1	-6	106	1	1.1
O=[N+]([O-])c1ccccc1-c1cc(-c2ccccc2O)n[nH]1	7	98	2	96	-3	2.5
O=C(CCC(=O)OCC(F)(F)C(F)F)Nc1ccccc1F	-9	5	7	106	-1	1.7
COc1ccc(-c2ccc3ccccc3n2)cc1	-67	206*	-2	78	6	10*
O=C(Nc1nnc(SCC(=O)N2CCOCC2)s1)c1ccccc1	-12	14	4	115	-2	1.6
N#Cc1ccc(-c2ccc(OCC(=O)NCC(=O)Nc3ccc(F)c(F)c3F)cc2)cc1	-9	2	-5	96	-1	1.1
Cc1c(Cl)c([N+](=O)[O-])nn1Cc1ccc(C(=O)Nc2ccc(Cl)cn2)o1	0	-8	-7	95	-1	1.1
COc1cc(/C=N/N2CCOCC2)ccc1OCc1ccc(Cl)cc1	-20	144*	-6	140*	5	2.7
CCCCc1nnc(NC(=O)COc2ccc3c(C)cc(=O)oc3c2)s1	-10	x	-4	x	-2	x
SMILES	MDM2 E3 inh	APP 5'UTR act	p97 inhibitor	STAT1 activator	Wee1 stabilizer	NF-kB neuron act
COc1ccccc1C(=O)Nc1ccc2c(c1)OCCO2	-18	137*	0	140*	2	3.5*
Cc1cc(C(=O)COc2cccnc2[N+](=O)[O-])c(C)n1Cc1ccco1	-8	-5	1	89	0	1.5
Cc1nc(-c2ccc(NC(=O)CC(C)C)cc2)cs1	-24	41	1	129*	4	1.1
COc1ccc(C2=NOC(C)(c3nnc(-c4ccc(F)cc4)o3)C2)cc1 (stereo not drawn)	16	x	x	x	x	x
CCCc1cc(=O)n2[nH]c(-c3ccc(Br)cc3)cc2n1	-15	58	0	144*	2	2.1
COc1ccccc1N1CCN(C2CC(=O)N(C)C2=O)CC1 (stereo not drawn)	-10	6	1	98	2	0.85
Cc1ccnc(NC(=O)COc2ccccc2[N+](=O)[O-])c1	-42	150*	-2	108	3	1.1
CC(=O)Nc1ccc2oc(-c3ccccc3)nc2c1	-7	126	5	150*	6	7.6*
Cc1ccc(/C=c2/sc3n(c2=O)CCCN=3)o1	6	28	-5	129*	-1	2.1
C/C(CC(=O)NC(C)(C)C)=N\NC(=O)COc1ccc(C)cc1Br	10	13	1	104	9.5*	1.3
Clc1ncccc1-c1nnn(-c2ccccc2)n1	x	132	0	134*	2	6.5*
CCCOc1ccc(NC(=O)CC2C(=O)N(Cc3ccccc3)C(=S)N2Cc2cccs2)cc1 (stereo not drawn)	-13	-5	-3	94	5	1
O=C(Cn1cnc2ccccc2c1=O)NCCC(=O)N1CCN(Cc2ccccc2)CC1	34*	-7	-3	93	1	1.1
O=C1NN(c2ccccc2)C(=O)/C1=C/c1cccs1	-14	6	8	92	4	1
COCCN1Cc2cccc(C(=O)NC(C)CCc3ccco3)c2C1=O (stereo not drawn)	-12	-4	1	91	-4	0.87
Cn1c(N)c(C(=O)CSc2nc3ccccc3[nH]2)c(=O)n(C)c1=O	-3	x	2	x	2	x
CCOC(=O)c1c(C)[nH]c(N=Nc2ccc(OC)cc2)c1C	x	x	-5	x	-2	x
CS(=O)(=O)N1N=C(c2ccccc2)CC1c1ccc2c(c1)OCO2 (stereo not drawn)	-11	0	3	137*	1	2
CCOC(=O)C1=C(C)N(C)C(=S)NC1c1ccc(Cl)cc1 (stereo not drawn)	-7	-5	6	105	9.9*	1.2
Cc1cc2nc(-c3ccc(SCC(=O)Nc4ccc(S(=O)(=O)N5CCCC5)cc4)nc3)[nH]c2cc1C	-4	153*	0	140*	5	2.9
Cc1ccc(-c2csc(NC(=O)C3=COCCO3)n2)cc1	-9	73	-4	136*	3	2.2
CCCc1nnc(NC(=O)c2cccc(OC)c2)s1	-1	37	3	134*	3	2.2
Cn1c(=O)n(C)c2cc(S(=O)(=O)N3CCN(c4ccccc4)CC3)ccc21	-15	x	-8	x	-2	x
Cc1ccc2nc(-c3ccc(NC(=O)CSc4nc(N)cc(=O)[nH]4)cc3)sc2c1	x	x	0	x	11*	x
CC(=O)Nc1ccc(Nc2nc(Cl)nc(Nc3ccc(NC(C)=O)cc3)n2)cc1	-1	-14	1	102	-1	0.85
c1csc(C2Nc3ccccc3-c3nc4ccccc4n32)c1 (stereo not drawn)	-19	47	-9	128	1	1.7
